These results are taken from ChEMBL document CHEMBL2417369, “Synthesis and evaluation of heteroaryl substituted diazaspirocycles as scaffolds to probe the ATP-binding site of protein kinases” (Bioorg Med Chem, 2013).

The target in test [1] is Tyrosine-protein kinase Lyn (Homo sapiens, UniProt P07948). Description: Inhibition of LYN (unknown origin) at 30 uM by microfluidic mobility shift assay relative to control. The gist of the method:
(§1)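 Single-point screen in a 24-enzyme kinase panel using a microfluidic assay. Each compound was tested at […] with ATP at roughly the Km for each enzyme. The pan-AGC inhibitor H-89 served as an internal control on every plate.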

In test [2] the target is Insulin receptor (Homo sapiens) (UniProt P06213). Description: Inhibition of INSR (unknown origin) at 30 uM by microfluidic mobility shift assay relative to control. The gist of the method:
as §1

Test [3] has as its target Tyrosine-protein kinase Fyn (Homo sapiens, UniProt P06241). Description: Inhibition of FYN (unknown origin) at 30 uM by microfluidic mobility shift assay relative to control. The gist of the method:
as §1

In test [4] the target is Mitogen-activated protein kinase 14 (Homo sapiens) (UniProt Q16539). Description: Inhibition of p38alpha (unknown origin) at 30 uM by microfluidic mobility shift assay relative to control. An outline of the steps: as §1
Sequence of Mitogen-activated protein kinase 14 (Homo sapiens) (Q16539 whole entry): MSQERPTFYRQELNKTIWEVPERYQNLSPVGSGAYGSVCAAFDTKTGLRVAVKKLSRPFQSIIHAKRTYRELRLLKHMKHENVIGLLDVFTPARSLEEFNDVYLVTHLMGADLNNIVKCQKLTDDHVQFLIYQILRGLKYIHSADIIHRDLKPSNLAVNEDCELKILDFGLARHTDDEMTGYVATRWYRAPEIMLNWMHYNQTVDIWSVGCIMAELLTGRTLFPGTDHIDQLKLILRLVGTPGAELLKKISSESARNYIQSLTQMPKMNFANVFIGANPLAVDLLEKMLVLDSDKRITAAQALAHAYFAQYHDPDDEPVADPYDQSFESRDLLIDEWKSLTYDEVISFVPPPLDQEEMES
The target in test [5] is Glycogen synthase kinase-3 beta (Homo sapiens, UniProt P49841). The test is described as follows: Inhibition of GSK3beta (unknown origin) at 30 uM by microfluidic mobility shift assay relative to control. The gist of the method: as §1
Sequence of Glycogen synthase kinase-3 beta (P49841 whole entry, looked up): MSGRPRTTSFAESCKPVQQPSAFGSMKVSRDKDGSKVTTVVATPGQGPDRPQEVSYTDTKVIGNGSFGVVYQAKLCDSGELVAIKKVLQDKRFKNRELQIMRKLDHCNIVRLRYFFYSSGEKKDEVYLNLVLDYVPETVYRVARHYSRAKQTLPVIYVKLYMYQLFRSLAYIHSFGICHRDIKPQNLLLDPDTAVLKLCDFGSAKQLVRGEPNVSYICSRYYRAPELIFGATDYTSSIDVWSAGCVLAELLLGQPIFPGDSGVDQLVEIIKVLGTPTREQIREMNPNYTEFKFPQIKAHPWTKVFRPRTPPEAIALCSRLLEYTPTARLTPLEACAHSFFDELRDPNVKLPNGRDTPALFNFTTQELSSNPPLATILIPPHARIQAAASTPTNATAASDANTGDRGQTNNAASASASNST
The target in test [6] is Serine/threonine-protein kinase Chk2 (Homo sapiens, UniProt O96017). The test is described as follows: Inhibition of CHK2 (unknown origin) at 30 uM by microfluidic mobility shift assay relative to control. An outline of the steps: as §1
Sequence of Serine/threonine-protein kinase Chk2 (O96017 whole entry): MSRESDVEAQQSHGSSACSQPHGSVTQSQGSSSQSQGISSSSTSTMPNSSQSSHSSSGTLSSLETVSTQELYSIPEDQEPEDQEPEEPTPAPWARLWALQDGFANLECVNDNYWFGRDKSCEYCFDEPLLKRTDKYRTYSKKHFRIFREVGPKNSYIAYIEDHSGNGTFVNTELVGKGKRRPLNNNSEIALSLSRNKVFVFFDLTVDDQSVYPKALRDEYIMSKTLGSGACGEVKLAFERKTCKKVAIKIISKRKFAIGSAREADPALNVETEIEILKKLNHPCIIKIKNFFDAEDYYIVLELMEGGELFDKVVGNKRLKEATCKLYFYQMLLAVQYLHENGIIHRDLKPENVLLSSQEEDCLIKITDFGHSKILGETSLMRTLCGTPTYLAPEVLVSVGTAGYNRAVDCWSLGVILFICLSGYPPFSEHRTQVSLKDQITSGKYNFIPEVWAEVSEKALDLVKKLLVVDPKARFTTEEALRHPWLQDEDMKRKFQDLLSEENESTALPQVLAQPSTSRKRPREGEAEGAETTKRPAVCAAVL
The target in test [7] is T1, Serine/threonine-protein kinase Chk1 (Homo sapiens) (UniProt O14757).
T1 sequence (whole entry): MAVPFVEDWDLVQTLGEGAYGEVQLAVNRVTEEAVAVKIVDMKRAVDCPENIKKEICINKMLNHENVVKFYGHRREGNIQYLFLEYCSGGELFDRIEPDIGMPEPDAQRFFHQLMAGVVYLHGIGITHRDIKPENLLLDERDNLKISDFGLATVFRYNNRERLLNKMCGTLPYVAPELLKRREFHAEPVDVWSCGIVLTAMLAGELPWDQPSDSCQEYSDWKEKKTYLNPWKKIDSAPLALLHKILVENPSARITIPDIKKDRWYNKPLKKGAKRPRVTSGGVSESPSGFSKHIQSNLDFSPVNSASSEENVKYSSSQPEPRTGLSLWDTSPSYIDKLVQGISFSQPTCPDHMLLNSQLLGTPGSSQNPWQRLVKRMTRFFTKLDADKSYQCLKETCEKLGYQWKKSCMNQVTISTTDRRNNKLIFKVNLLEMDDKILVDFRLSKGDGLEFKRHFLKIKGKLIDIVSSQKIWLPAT
Description: Inhibition of CHK1 (unknown origin) at 30 uM by microfluidic mobility shift assay relative to control. An outline of the steps:
as §1

Test [8] has as its target T2, Serine/threonine-protein kinase D2 (Homo sapiens) (UniProt Q9BZL6).
T2 sequence (whole entry): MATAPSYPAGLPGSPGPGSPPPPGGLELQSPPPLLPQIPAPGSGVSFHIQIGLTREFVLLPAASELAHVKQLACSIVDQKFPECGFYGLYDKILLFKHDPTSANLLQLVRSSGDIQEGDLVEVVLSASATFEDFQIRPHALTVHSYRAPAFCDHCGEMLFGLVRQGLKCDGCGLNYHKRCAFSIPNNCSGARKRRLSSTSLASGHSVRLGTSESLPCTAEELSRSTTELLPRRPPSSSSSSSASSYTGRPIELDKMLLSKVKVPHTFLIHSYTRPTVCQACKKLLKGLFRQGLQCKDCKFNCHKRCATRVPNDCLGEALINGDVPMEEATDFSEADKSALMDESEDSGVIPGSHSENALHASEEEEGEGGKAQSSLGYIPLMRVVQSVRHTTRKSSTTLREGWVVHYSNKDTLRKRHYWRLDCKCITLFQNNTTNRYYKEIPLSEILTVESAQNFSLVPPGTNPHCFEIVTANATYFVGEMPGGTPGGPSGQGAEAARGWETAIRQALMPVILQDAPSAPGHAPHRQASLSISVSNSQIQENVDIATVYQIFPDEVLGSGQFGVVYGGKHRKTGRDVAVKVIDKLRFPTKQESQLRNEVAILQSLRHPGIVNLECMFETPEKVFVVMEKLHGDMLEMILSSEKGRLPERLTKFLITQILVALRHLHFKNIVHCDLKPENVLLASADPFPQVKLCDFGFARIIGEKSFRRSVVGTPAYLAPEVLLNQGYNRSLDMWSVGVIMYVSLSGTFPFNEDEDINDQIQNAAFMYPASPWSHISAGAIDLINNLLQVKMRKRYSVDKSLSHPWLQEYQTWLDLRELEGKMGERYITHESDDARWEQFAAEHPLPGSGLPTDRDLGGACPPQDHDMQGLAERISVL
Description: Inhibition of PKD2 (unknown origin) at 30 uM by microfluidic mobility shift assay relative to control. The gist of the method:
as §1

For test [9], the target named is T3, MAP kinase-activated protein kinase 5 (Homo sapiens) (UniProt Q8IW41).
T3 sequence (whole entry): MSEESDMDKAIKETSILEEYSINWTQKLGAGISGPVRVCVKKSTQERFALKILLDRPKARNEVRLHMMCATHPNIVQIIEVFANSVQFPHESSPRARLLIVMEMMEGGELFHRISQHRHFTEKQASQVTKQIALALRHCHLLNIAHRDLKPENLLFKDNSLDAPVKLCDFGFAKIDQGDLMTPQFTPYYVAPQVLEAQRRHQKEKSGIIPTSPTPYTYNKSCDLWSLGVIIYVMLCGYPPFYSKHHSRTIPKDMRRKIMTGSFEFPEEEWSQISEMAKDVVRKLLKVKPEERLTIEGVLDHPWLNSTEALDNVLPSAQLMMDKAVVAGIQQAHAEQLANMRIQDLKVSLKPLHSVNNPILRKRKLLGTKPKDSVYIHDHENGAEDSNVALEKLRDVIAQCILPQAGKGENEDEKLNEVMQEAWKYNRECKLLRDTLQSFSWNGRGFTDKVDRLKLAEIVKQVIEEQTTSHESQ
Description: Inhibition of MAPKAPK5 (unknown origin) at 30 uM by microfluidic mobility shift assay relative to control. An outline of the steps:
as §1

In test [10] the target is MAP kinase-activated protein kinase 2 (Homo sapiens) (UniProt P49137). Description: Inhibition of MK2 (unknown origin) at 30 uM by microfluidic mobility shift assay relative to control. The gist of the method:
as §1

For test [11], the target named is Protein kinase C (PKC) (Homo sapiens) (UniProt O94806+P41743+P17252+P05129+Q05655+P05771+Q05513+Q02156+P24723+Q15139+Q04759). Description: Inhibition of PKC (unknown origin) at 30 uM by microfluidic mobility shift assay relative to control. An outline of the steps:
as §1

Test [12] has as its target Ribosomal protein S6 kinase alpha-5 (Homo sapiens, UniProt O75582). Description: Inhibition of MSK1 (unknown origin) at 30 uM by microfluidic mobility shift assay relative to control. An outline of the steps:
as §1

Test [13] addresses RAC-beta serine/threonine-protein kinase (Homo sapiens, UniProt P31751). The test is described as follows: Inhibition of AKT2 (unknown origin) at 30 uM by microfluidic mobility shift assay relative to control. An outline of the steps:
as §1

Another test is filed under the species Homo sapiens. Description: Inhibition of PKA (unknown origin) at 30 uM by microfluidic mobility shift assay relative to control. An outline of the steps: as §1
Test [14] deals with RAC-alpha serine/threonine-protein kinase (Homo sapiens, UniProt P31749). Description: Inhibition of AKT1 (unknown origin) at 30 uM by microfluidic mobility shift assay relative to control. The gist of the method:
as §1

Sequence of RAC-beta serine/threonine-protein kinase (P31751 whole entry): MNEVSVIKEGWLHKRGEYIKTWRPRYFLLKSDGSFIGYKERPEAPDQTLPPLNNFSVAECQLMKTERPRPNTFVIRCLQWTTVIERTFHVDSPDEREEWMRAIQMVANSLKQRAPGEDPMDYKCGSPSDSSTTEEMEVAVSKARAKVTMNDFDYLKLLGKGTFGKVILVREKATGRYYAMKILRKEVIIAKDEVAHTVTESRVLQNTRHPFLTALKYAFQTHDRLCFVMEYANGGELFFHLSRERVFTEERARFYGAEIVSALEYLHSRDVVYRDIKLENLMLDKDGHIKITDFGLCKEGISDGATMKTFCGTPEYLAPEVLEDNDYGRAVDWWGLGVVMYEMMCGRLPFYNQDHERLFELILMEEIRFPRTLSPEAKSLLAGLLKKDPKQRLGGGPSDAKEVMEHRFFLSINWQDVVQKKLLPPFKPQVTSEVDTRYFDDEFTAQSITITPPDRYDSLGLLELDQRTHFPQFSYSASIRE
Sequence of Tyrosine-protein kinase Fyn (P06241 2-537 limits assumed): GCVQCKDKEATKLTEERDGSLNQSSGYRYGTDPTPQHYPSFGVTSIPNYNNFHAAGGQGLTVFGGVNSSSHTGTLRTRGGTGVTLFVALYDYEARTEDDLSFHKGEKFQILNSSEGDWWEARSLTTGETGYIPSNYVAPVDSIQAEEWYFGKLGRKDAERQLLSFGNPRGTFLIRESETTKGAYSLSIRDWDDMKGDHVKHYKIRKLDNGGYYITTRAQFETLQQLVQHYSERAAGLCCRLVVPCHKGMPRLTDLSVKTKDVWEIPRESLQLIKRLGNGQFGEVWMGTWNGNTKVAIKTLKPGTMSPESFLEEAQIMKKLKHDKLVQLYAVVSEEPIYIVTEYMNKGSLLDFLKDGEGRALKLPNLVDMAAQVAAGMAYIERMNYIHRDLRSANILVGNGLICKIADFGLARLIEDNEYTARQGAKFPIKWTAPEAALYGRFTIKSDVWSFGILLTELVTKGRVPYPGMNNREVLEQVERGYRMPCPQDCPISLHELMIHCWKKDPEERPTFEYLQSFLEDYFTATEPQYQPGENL
Sequence of Insulin receptor (Homo sapiens) (P06213 28-758 limits assumed): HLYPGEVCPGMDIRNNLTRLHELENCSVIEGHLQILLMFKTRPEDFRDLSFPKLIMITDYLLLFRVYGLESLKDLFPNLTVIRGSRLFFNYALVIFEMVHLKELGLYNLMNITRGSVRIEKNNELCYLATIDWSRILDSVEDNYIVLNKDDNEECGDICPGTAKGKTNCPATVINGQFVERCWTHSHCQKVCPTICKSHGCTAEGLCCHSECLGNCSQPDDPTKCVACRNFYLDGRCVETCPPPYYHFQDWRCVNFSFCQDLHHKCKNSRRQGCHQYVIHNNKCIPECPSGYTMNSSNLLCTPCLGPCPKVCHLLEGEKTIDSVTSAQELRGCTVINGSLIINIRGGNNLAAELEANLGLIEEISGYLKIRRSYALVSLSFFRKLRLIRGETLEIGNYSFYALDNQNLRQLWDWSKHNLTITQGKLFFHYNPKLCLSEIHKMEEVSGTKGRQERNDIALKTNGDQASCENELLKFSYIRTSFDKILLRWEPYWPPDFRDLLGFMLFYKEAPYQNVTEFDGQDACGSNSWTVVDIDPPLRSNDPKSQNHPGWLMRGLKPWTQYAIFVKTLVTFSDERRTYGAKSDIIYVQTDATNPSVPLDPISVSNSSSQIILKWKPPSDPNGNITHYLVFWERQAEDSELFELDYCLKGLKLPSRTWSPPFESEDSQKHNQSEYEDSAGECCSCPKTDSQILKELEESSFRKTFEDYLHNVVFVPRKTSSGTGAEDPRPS
Sequence of Insulin receptor (Homo sapiens) (P06213 763-1382 limits assumed): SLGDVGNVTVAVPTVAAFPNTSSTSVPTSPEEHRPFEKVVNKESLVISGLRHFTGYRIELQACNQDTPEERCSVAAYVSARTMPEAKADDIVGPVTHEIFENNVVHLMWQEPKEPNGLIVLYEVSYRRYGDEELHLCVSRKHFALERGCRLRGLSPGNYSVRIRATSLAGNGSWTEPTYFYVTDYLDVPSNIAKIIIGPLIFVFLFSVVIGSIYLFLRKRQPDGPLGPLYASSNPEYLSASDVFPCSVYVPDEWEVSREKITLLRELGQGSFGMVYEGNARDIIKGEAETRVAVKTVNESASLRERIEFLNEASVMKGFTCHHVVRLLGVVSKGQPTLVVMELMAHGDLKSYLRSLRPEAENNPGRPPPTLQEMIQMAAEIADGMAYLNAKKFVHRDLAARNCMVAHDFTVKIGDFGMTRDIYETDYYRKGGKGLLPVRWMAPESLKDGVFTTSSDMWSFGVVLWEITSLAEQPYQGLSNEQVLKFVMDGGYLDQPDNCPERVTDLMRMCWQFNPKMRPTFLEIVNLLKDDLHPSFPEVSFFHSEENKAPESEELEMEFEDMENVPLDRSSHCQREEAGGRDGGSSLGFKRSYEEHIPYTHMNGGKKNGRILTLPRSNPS
Sequence of Ribosomal protein S6 kinase alpha-5 (O75582 whole entry, looked up): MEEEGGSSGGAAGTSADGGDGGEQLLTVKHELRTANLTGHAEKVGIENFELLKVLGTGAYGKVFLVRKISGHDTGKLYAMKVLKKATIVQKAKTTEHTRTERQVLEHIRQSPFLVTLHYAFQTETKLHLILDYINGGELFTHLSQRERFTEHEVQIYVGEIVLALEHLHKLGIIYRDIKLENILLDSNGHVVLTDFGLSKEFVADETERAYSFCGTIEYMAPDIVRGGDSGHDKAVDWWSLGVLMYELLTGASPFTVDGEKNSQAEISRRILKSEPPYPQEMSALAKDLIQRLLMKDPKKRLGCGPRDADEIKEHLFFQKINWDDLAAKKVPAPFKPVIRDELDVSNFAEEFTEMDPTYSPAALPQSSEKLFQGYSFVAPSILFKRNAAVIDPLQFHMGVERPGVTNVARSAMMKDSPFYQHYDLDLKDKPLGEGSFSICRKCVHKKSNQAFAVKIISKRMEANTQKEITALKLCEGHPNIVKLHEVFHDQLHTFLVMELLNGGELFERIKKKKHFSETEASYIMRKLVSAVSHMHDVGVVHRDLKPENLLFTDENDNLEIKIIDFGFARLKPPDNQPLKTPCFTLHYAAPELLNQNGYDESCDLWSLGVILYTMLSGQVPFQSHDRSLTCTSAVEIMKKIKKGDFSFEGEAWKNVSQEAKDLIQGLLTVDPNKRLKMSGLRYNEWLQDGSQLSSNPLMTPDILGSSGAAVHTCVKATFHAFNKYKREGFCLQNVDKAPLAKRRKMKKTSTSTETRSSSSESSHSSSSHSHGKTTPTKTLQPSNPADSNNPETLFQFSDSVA
Sequence of Tyrosine-protein kinase Lyn (P07948 2-512 limits assumed): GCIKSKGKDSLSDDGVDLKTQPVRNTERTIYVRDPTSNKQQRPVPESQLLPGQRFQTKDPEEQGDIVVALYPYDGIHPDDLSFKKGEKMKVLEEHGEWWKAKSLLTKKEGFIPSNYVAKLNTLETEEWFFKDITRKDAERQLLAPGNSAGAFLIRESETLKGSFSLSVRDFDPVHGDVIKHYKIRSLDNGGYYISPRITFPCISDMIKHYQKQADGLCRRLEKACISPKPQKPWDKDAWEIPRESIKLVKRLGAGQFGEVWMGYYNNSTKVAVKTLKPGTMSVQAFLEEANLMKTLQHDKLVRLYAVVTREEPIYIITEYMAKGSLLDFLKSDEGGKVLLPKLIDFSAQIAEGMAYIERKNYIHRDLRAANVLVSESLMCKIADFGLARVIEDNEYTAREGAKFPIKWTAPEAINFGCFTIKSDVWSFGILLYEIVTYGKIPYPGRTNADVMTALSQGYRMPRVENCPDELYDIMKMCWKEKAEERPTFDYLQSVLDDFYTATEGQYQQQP

As a reminder, the inhibition is the percentage by which the read-out fell short of the control. For the compound `O=S(=O)(c1cccc2cnccc12)N1CCC2(CCC(O)CN2)CC1` (racemic), the inhibition in test [1] was 23%; in test [2], 0%; in [3] it was 17%; in test [4], 2%; in test [5] it was 80%; in [6] it was 59%. The inhibition in test [7] was found to be 0%; in test [8] it was 64%; in test [9], 49%; in test [10], 19%; in test [11], 0%; in test [12], 89%. In addition, the inhibition in test [13] worked out at 14%; in the test listed under Homo sapiens, 90%; in test [14], 21%.
